Source: PMC5590101 (Journal of medicinal chemistry, 2016)
“Also recorded” adds a separate entry of the source. Where two headings read alike, the source gives them in different places.

Assays:
[1] = system: microtubules in A-10 cells; conditions: read-out: EC50 for microtubule depolymerization in A-10 cells; results previously published; cited from earlier work
MDA-MB-435 cells [2] = conditions: read-out: IC50 ± SD MDA-MB-435; results previously published; cited from earlier work
SK-OV-3 [3] = conditions: read-out: IC50 ± SD SK-OV-3; parental line; results previously published; cited from earlier work
SK-OV-3 MDR1-M6/6 = conditions: IC50 MDR1-M6/6 / IC50 SK-OV-3; results previously published; cited from earlier work
HeLa [4] = conditions: read-out: IC50 ± SD HeLa; parental line; results previously published; cited from earlier work
HeLa WTβIII = conditions: IC50 HeLa WTβIII / IC50 HeLa; results previously published; cited from earlier work
CCRF-CEM = conditions: NCI panel, leukemia; cited from earlier work
HL-60(TB) = conditions: NCI panel, leukemia; cited from earlier work
K-562 = conditions: NCI panel, leukemia; cited from earlier work
MOLT-4 = conditions: NCI panel, leukemia; cited from earlier work
RPMI-8226 = conditions: NCI panel, leukemia; cited from earlier work
SR = conditions: NCI panel, leukemia; cited from earlier work
A549/ATCC = conditions: NCI panel, NSCLC; cited from earlier work
EKVX = conditions: NCI panel, NSCLC; cited from earlier work
HOP-62 = conditions: NCI panel, NSCLC; cited from earlier work
HOP-92 = conditions: NCI panel, NSCLC; cited from earlier work
NCI-H226 = conditions: NCI panel, NSCLC; cited from earlier work
NCI-H23 = conditions: NCI panel, NSCLC; cited from earlier work
NCI-H322M = conditions: NCI panel, NSCLC; cited from earlier work
NCI-H460 = conditions: NCI panel, NSCLC; cited from earlier work
NCI-H522 = conditions: NCI panel, NSCLC; cited from earlier work
COLO 205 = conditions: NCI panel, colon cancer; cited from earlier work
HCC-2998 = conditions: NCI panel, colon cancer; cited from earlier work
HCT-116 = conditions: NCI panel, colon cancer; cited from earlier work
HCT-15 = conditions: NCI panel, colon cancer; cited from earlier work
HT29 = conditions: NCI panel, colon cancer; cited from earlier work
KM12 = conditions: NCI panel, colon cancer; cited from earlier work
SF-268 = conditions: NCI panel, CNS cancer; cited from earlier work
SF-295 = conditions: NCI panel, CNS cancer; cited from earlier work
SF-539 = conditions: NCI panel, CNS cancer; cited from earlier work
SNB-19 = conditions: NCI panel, CNS cancer; cited from earlier work
SNB-75 = conditions: NCI panel, CNS cancer; cited from earlier work
U251 = conditions: NCI panel, CNS cancer; cited from earlier work
LOX IMVI = conditions: NCI panel, melanoma; cited from earlier work
M14 = conditions: NCI panel, melanoma; cited from earlier work
MDA-MB-435 = conditions: NCI panel, melanoma; cited from earlier work
SK-MEL-28 = conditions: NCI panel, melanoma; cited from earlier work
SK-MEL-5 = conditions: NCI panel, melanoma; cited from earlier work
IGROVI [5] = conditions: NCI panel, ovarian cancer; cited from earlier work
OVCAR-3 = conditions: NCI panel, ovarian cancer; cited from earlier work
OVCAR-4 = conditions: NCI panel, ovarian cancer; cited from earlier work
OVCAR-5 = conditions: NCI panel, ovarian cancer; cited from earlier work
OVCAR-8 = conditions: NCI panel, ovarian cancer; cited from earlier work
NCI/ADR-RES = conditions: NCI panel, ovarian cancer; cited from earlier work
SK-OV-3 [6] = conditions: NCI panel, ovarian cancer; cited from earlier work
786–0 = conditions: NCI panel, renal cancer; cited from earlier work
A498 = conditions: NCI panel, renal cancer; cited from earlier work
ACHN = conditions: NCI panel, renal cancer; cited from earlier work
RXF 393 = conditions: NCI panel, renal cancer; cited from earlier work
SN12C = conditions: NCI panel, renal cancer; cited from earlier work
TK10 = conditions: NCI panel, renal cancer; cited from earlier work
UO-31 = conditions: NCI panel, renal cancer; cited from earlier work
PC-3 = conditions: NCI panel, prostate cancer; cited from earlier work
DU-145 = conditions: NCI panel, prostate cancer; cited from earlier work
MCF7 = conditions: NCI panel, breast cancer; cited from earlier work
MDA-MB-231/ATCC = conditions: NCI panel, breast cancer; cited from earlier work
HS 578T = conditions: NCI panel, breast cancer; cited from earlier work
BT-549 = conditions: NCI panel, breast cancer; cited from earlier work
MDA-MB-468 = conditions: NCI panel, breast cancer; cited from earlier work
[7] = system: microtubules in A-10 cells; test: Microtubule depolymerization in A-10 cells; assay type: cell-based, rat; conditions: relative to lead (±)-1·HCl
MDA-MB-435 cells [8] = test: SRB antiproliferative assay, MDA-MB-435; assay type: cell-based
SK-OV-3 [9] = test: SRB antiproliferative assay, SK-OV-3; assay type: cell-based; conditions: SK-OV-3 and SK-OV-3 MDR1-M6/6 cell lines
HeLa [10] = test: SRB antiproliferative assay, HeLa; assay type: cell-based; conditions: HeLa and HeLa WT βIII cell lines
HeLa cells = test: Cell cycle distribution by flow cytometry; assay type: cell-based; conditions: 18 h, five-times the IC50
MDA-MB-435 xenografts = test: MDA-MB-435 flank xenograft model; assay type: in vivo, nude mice; conditions: ip, 60 mg/kg days 0 and 2, 50 mg/kg day 8; vs untreated control
How it was run: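 Nude mice bilaterally implanted sc in the flank with MDA-MB-435 tumour fragments; dosing began once tumours reached ~200 mm3. Test compound was given ip in PBS containing <5% (v/v) 50:50 Cremophor/DMSO. […] Tumour volumes and body weights were recorded 2–3 times weekly. Final volumes were compared with untreated controls by one-way ANOVA with Dunnett's test.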

NCI 60-cell line panel = test: NCI cancer cell line panel; assay type: cell-based
IGROVI [11] = test: NCI panel growth inhibition, IGROVI; assay type: cell-based

In the case of COc1ccc(N(C)c2nc(C)nc3c2CC(C)C3)cc1.Cl (racemic) [(±)-1·HCl, N-(4-methoxyphenyl)-N,2,6-trimethyl-6,7-dihydro-5H-cyclo-penta[d]-pyrimidin-4-aminium chloride], the EC50 [1] is listed as 56 nM, the IC50 (MDA-MB-435 cells [2]) is listed as 17 ± 0.7 nM and the IC50 (SK-OV-3 [3]) is listed as 38.6 ± 3.1 nM. For the same compound, the “Rr (relative resistance)” value (SK-OV-3 MDR1-M6/6) was 1.2, the IC50 (HeLa [4]) was 37.3 ± 4.1 nM and the “Rr (relative resistance)” value (HeLa WTβIII) was 0.6. The GI50 (CCRF-CEM) was 16.3 nM, the GI50 (HL-60(TB)) was under 10 nM and the GI50 (K-562) was under 10 nM. The GI50 (MOLT-4) was 31.8 nM, the GI50 (RPMI-8226) was 15.7 nM and the GI50 (SR) was under 10 nM. For the same compound, the GI50 (A549/ATCC) was 24.4 nM, the GI50 (EKVX) was 19.6 nM and the GI50 (HOP-62) was 19.4 nM. For the same compound, the GI50 (HOP-92) was 55.4 nM, the GI50 (NCI-H226) was 31.5 nM and the GI50 (NCI-H23) was 16.4 nM. For the same compound, the GI50 (NCI-H322M) was 59 nM, the GI50 (NCI-H460) was 23.4 nM and the GI50 (NCI-H522) was under 10 nM. The GI50 (COLO 205) was 18.3 nM, the GI50 (HCC-2998) was 24 nM and the GI50 (HCT-116) was 15.1 nM. The GI50 (HCT-15) was under 10 nM, the GI50 (HT29) was 11.8 nM and the GI50 (KM12) was under 10 nM. For the same compound, the GI50 (SF-268) was 15.2 nM, the GI50 (SF-295) was under 10 nM and the GI50 (SF-539) was 11.4 nM. The GI50 (SNB-19) was 36.9 nM, the GI50 (SNB-75) was under 10 nM and the GI50 (U251) was 12.5 nM. The GI50 (LOX IMVI) was 22.7 nM, the GI50 (M14) was 10.2 nM and the GI50 (MDA-MB-435) was under 10 nM. For the same compound, the GI50 (SK-MEL-28) was under 10 nM, the GI50 (SK-MEL-5) was under 10 nM and the GI50 (IGROVI [5]) was 11 nM. The GI50 (OVCAR-3) was under 10 nM, the GI50 (OVCAR-4) was 26.8 nM and the GI50 (OVCAR-5) was 38.5 nM. The GI50 (OVCAR-8) was 32.8 nM, the GI50 (NCI/ADR-RES) was under 10 nM and the GI50 (SK-OV-3 [6]) was 27.5 nM. The GI50 (786–0) was 34.8 nM, the GI50 (A498) was under 10 nM and the GI50 (ACHN) was 14.6 nM. The GI50 (RXF 393) was under 10 nM, the GI50 (SN12C) was 31.8 nM and the GI50 (TK10) was 292 nM. For the same compound, the GI50 (UO-31) was 13.4 nM, the GI50 (PC-3) was 14.6 nM and the GI50 (DU-145) was 21.4 nM. The GI50 (MCF7) was under 10 nM, the GI50 (MDA-MB-231/ATCC) was 24.6 nM and the GI50 (HS 578T) was under 10 nM. For the same compound, the GI50 (BT-549) was 21.9 nM and the GI50 (MDA-MB-468) was under 10 nM.
With COc1ccc(N(C)c2ncnc3occ(C)c23)cc1 [Compound 3, N-(4-Methoxyphenyl)-N,5-dimethylfuro[2,3-d]pyrimidin-4-amine] the “fold more potent than (±)-1·HCl, microtubule depolymerizing effects” value [7] was 2.3 fold, the IC50 (MDA-MB-435 cells [8]; Homo sapiens, MDA-MB-435, read-out: IC50 ± SD MDA-MB-435) was 4.3 ± 0.3 nM and the “fold more potent than (±)-1·HCl, antiproliferative activity (MDA-MB-435)” value (MDA-MB-435 cells [8]; relative to lead (±)-1·HCl) was “about 4 fold”. For the same compound, the “fold higher potency than (±)-1·HCl” value (SK-OV-3 [9]) was 5 fold, the “fold better activity than (±)-1·HCl” value (HeLa [10]) was 4 fold and the “accumulation of cells in G2/M” value (HeLa cells) was “significant accumulation of cells in G2/M”. For the same compound, the “antitumor effect (tumor growth)” value (MDA-MB-435 xenografts) was “statistically significant antitumor effects; also recorded: statistically significant inhibition of tumor growth; also recorded: significantly inhibited tumor growth”, the GI50 (NCI 60-cell line panel) was under 10 nM and the GI50 (IGROVI [11]) was under 10 nM.
